This assay deals with MCF7. As to the kind of experiment: Cytotoxicity against human MCF7 cells after 48 hrs by SRB assay. It is filed as functional, cell-based. The following applies: MCF7, 48 h. A digest of the protocol:
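Cells seeded at 10⁴/well and left 24 h to attach. Compounds dissolved in DMSO, diluted in saline and added to the monolayer in triplicate wells per dose, then incubated 48 h at 37 °C in 5% CO₂. Cells were fixed and stained 30 min with 0.4% SRB in 1% acetic acid, washed four times with 1% acetic acid, and the dye recovered in Tris–EDTA. Absorbance was read, and surviving fraction plotted against concentration.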

Structures are written as SMILES. Converted amounts (≈) assume the structure as drawn.

As to `Cc1c2c(nc3[nH]c(=S)n(-c4ccc(S(N)(=O)=O)cc4)c(=N)c13)CCCC2`, the IC50 (in general, the midpoint of a concentration-inhibition curve) was found to be 0.95 µg/mL (≈ 2.37 µM).
For `Cc1c2c(nc3[nH]c(=S)n(-c4ccc(S(=O)(=O)Nc5ncccn5)cc4)c(=N)c13)CC(C)(C)CC2=O` the value was 9.19 µg/mL (≈ 17.6 µM); for `Cc1c2c(nc3[nH]c(=S)n(-c4ccc(S(=O)(=O)NC(=N)N)cc4)c(=N)c13)CCCC2`, 1.28 µg/mL (≈ 2.89 µM).
The compound `Cc1c2c(nc3ncn(-c4ccc(S(N)(=O)=O)cc4)c(=N)c13)CC(C)(C)CC2=O` had an IC50 of 1.5 µg/mL (≈ 3.65 µM).
With `Cc1cc(NS(=O)(=O)c2ccc(-n3c(=S)[nH]c4nc5c(c(C)c4c3=N)CCCC5)cc2)no1`, half-maximal inhibition (IC50) required 2.62 µg/mL (≈ 5.43 µM).
Next, `Cc1c(C#N)c(/N=C/Nc2ccc(S(N)(=O)=O)cc2)nc2c1CCCC2`: above 10 µg/mL; `Cc1c2c(nc3[nH]c(=S)n(-c4ccc(S(=O)(=O)Nc5ncccn5)cc4)c(=N)c13)CCCC2`: 1.48 µg/mL (≈ 3.09 µM).
Turning to `Cc1cc(NS(=O)(=O)c2ccc(N/C=N/c3nc4c(c(C)c3C#N)CCCC4)cc2)no1`, half-maximal inhibition (IC50) was put at 1.95 µg/mL (≈ 4.33 µM).
Regarding `Cc1c2c(nc3[nH]c(=S)n(-c4ccc(S(N)(=O)=O)cc4)c(=N)c13)CC(C)(C)CC2=O`, the IC50 is 4 µg/mL (≈ 9.02 µM). Against the preceding compound, the IC50 is about 2.1-fold higher.
For `Cc1c2c(nc3[nH]c(=S)n(-c4ccc(S(=O)(=O)NC(=N)N)cc4)c(=N)c13)CC(C)(C)CC2=O` the value was 5.17 µg/mL (≈ 10.6 µM); for `Cc1cc(NS(=O)(=O)c2ccc(N/C=N/c3nc4c(c(C)c3C#N)C(=O)CC(C)(C)C4)cc2)no1`, 1.9 µg/mL (≈ 3.86 µM); for `Cc1cc(NS(=O)(=O)c2ccc(-n3c(=S)[nH]c4nc5c(c(C)c4c3=N)C(=O)CC(C)(C)C5)cc2)no1`, above 10 µg/mL.
`Cc1cc(NS(=O)(=O)c2ccc(-n3cnc4nc5c(c(C)c4c3=N)C(=O)CC(C)(C)C5)cc2)no1` showed an IC50 of 2.6 µg/mL (≈ 5.28 µM).
Compound `Cc1c(C#N)c(/N=C/Nc2ccc(S(N)(=O)=O)cc2)nc2c1C(=O)CC(C)(C)C2` showed an IC50 of 2.62 µg/mL (≈ 6.37 µM).

(Values after ChEMBL document CHEMBL1154096, “Design, synthesis and anticancer evaluation of novel tetrahydroquinoline derivatives containing sulfonamide moiety” (Eur J Med Chem, 2009).)
